A short description of series [1]: Toxicity in Balb/C mouse. The settings on record: in vivo.
A further series deals with MDA-MB-231. The series is described as follows: Growth inhibition of human MDA-MB-231 cells. The format is functional, cell-based.
Series [2] concerns A2780. Description: Growth inhibition of human A2780 cells. In kind it is functional, cell-based.
Series [3] is described as follows: Inhibition of pig brain tubulin polymerization incubated for 20 mins by spectrophotometry. The format is tissue-based, Sus scrofa.
The test system of the next series is SK-OV-3. Description: Growth inhibition of human SK-OV-3 cells. The format is functional, cell-based.
The next series relates to HeLa. Description: Growth inhibition of human HeLa cells. In kind it is functional, cell-based.
The nature of series [4]: Toxicity in Balb/C mouse xenografted with human A2780 cells assessed as induction of body weight loss at 12.5 mg/kg, ip dosed once every 2 days. In kind it is organism-based. The settings on record: in vivo, 48 h, time 2 day. Summed up: (§1)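 Xenograft model built by subcutaneous inoculation of A2780 cells into female Balb/C nude mice, then treated at 12.5 mg/kg. Read-outs named per line: tumor growth, main organs examined for abnormalities, body weight monitored.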
On the technique in general: A xenograft is tissue or cells of one species grown in another, often human tumour cells in immunodeficient mice.

Series [5] has as its system A2780. Description: Antitumor activity against human A2780 cells xenografted in Balb/C mouse assessed as inhibition of tumor growth at 12.5 mg/kg, ip dosed once every 2 days. The format is functional, organism-based. Conditions: time 2.0 day. Summed up: as §1
Series [6] in a line: Toxicity in Balb/C mouse xenografted with human A2780 cells assessed as induction of abnormalities of visceral organs at 12.5 mg/kg, ip dosed once every 2 days. In kind it is organism-based. The settings on record: in vivo, 48 h, time 2 day. Summed up:
as §1

Data on five molecules can be found in ChEMBL document CHEMBL4680095, “Potent Antitumor Activities and Structure Basis of the Chiral β-Lactam Bridged Analogue of Combretastatin A-4 Binding to Tubulin” (J Med Chem, 2016).

Activity calls are given as the source filed them. No cut-off for these calls is given here.

The term LD50 denotes the dose at which mortality reaches 50%. Low values mean a more toxic substance, high ones a less toxic substance. On to `COc1cc2c(c(OC)c1OC)-c1ccc(OC)c(=O)cc1[C@@H](NC(C)=O)CC2` [COLCHICINE], for which the LD50 in [1] was 4 mg/kg.

As usually defined, the IC50 is the concentration that inhibits the measured activity by half. In the case of `C=C1C(=O)N(c2cc(OC)c(OC)c(OC)c2)[C@@H]1c1ccc(OC)c(O)c1`, the IC50 with MDA-MB-231 was greater than 10000 nM; in the series with A2780 [2], 4600 nM; in [3], greater than 100000 nM; in the series with SK-OV-3, 3500 nM; in the series with HeLa, 5500 nM.

As to `C=C1C(=O)N(c2cc(OC)c(OC)c(OC)c2)[C@H]1c1ccc(OC)c(O)c1`, the IC50 with MDA-MB-231 was 308 nM; with A2780 [2], 115 nM; in series [3] it was 6600 nM; in the series on SK-OV-3 it was 114 nM; in the series with HeLa it was 243 nM.

On to `COc1ccc([C@H]2[C@@H](C)C(=O)N2c2cc(OC)c(OC)c(OC)c2)cc1O`, for which the IC50 in the series with MDA-MB-231 is 56 nM; with A2780 [2] it was 31 nM; in series [3], 3500 nM; in the series on SK-OV-3, 57 nM; with HeLa, 63 nM. Further, the Activity result in [4] and in [6] was “Non-Toxic” throughout. Besides, the TGI result with A2780 [5] is “Active”. For the same molecule, the LD50 in [1] is greater than 500 mg/kg.

Turning to `COc1ccc(/C=C\c2cc(OC)c(OC)c(OC)c2)cc1O` [COMBRETASTATIN A4], the IC50 in series [3] is 1320 nM.
